Experimental data taken from ChEMBL document CHEMBL3098028, “Synthesis and in vitro and in vivo pharmacological evaluation of new 4-aminoquinoline-based compounds” (ACS Med Chem Lett, 2013).

What was measured:
Cytochrome P450 2C8 = target: T1, Cytochrome P450 2C8 (Homo sapiens, UniProt P10632); experiment: Inhibition of CYP2C8 in human liver microsomes assessed as paclitaxel 6alpha-hydroxylation after 20 mins by LC-MS/MS analysis; assay type: ADME
T1 sequence (P10632 whole entry): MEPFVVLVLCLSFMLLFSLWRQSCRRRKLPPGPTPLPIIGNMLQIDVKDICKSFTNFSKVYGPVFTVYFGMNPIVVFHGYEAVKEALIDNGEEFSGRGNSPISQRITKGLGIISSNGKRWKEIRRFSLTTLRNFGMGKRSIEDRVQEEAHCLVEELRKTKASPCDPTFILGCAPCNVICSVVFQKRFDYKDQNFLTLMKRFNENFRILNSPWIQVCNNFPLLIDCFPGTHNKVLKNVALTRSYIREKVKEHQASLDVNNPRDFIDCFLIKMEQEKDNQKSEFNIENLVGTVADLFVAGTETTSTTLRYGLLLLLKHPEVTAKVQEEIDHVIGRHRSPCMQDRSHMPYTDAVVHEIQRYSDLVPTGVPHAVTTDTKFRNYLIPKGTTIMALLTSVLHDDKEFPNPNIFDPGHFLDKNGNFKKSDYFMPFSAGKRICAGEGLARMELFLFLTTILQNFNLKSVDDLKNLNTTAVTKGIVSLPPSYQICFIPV

Cytochrome P450 1A2 = target: T2, Cytochrome P450 1A2 (Homo sapiens, UniProt P05177); experiment: Inhibition of CYP1A2 in human liver microsomes assessed as phenacetin O-deethylation after 20 mins by LC-MS/MS analysis; assay type: ADME
T2 sequence (P05177 whole entry): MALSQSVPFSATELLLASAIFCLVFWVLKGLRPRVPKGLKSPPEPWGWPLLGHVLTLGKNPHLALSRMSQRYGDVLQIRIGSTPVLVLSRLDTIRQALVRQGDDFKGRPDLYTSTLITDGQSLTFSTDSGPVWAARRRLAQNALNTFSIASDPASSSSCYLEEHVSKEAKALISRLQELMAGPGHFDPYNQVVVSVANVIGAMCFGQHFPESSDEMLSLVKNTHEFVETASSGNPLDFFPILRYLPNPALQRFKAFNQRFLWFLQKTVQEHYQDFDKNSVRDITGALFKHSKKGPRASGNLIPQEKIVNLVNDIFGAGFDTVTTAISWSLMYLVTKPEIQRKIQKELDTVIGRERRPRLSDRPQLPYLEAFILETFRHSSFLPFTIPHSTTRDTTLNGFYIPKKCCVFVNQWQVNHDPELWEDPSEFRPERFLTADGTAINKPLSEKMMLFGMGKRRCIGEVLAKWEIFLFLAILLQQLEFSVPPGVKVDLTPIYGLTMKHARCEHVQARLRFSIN

Mus musculus = experiment: AUC (0 to infinity) in C57BL/6 mouse at 2.5 mg/kg, iv; assay type: ADME, organism-based, Plasma; design: time infinity, dose 2.5 mg/kg, route intravenous; conditions: in vivo
How it was run: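 Healthy male C57/BL6 mice received a single intravenous dose (2.5 or 5.0 mg/kg) or oral dose (20 or 40 mg/kg). Plasma concentrations were followed over time to give AUC0-∞ in min·μmol/L, alongside t1/2, CL, Vd, Vss, Cmax, Tmax and oral bioavailability. Values are means of five animals.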

Plasmodium falciparum = experiment: Antiplasmodial activity against chloroquine-resistant Plasmodium falciparum K1 after 24 hrs by [3H]hypoxanthine incorporation assay; assay type: functional, organism-based
How it was run: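 Antiplasmodial testing was done at the Swiss Tropical and Public Health Institute. Chloroquine, the reference drug, was tested as its diphosphate salt.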

Q: Which IC50 (Cytochrome P450 2C8) does the source give for `CC(C)(C)n1nnnc1C(NCCNc1ccnc2cc(Cl)ccc12)c1ccc(Cl)cc1` (centres undefined) here?
A: 12.7 µM

Q: And the IC50 (Cytochrome P450 1A2)?
A: > 20 µM

Q: And the AUC (Mus musculus)?
A: 107 µmol·min/L

Q: And the IC50 (Plasmodium falciparum)?
A: 0.001 µM
